According to ChEMBL document CHEMBL5154683, “A 5-FU Precursor Designed to Evade Anabolic and Catabolic Drug Pathways and Activated by Pd Chemistry In Vitro and In Vivo” (J Med Chem, 2022):

What was measured:
[1] = Prodrug conversion in human liver S9 fraction assessed as DH5FU metabolite formation at 1.6 mM incubated for 1 hr in presence of NADPH by 19F-NMR based analysis; assay type: ADME, subcellular; details: s9, 1 h, 1600 µM
How it was run: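 Compound added as 150 mM stock in DMSO-d₆, preincubated 5 min at 37 °C with enzyme mixture, then NADPH added (1 mM) and incubated 1 h at 37 °C, 600 rpm; controls without NADPH and without enzymes. Stopped with EtOAc, dried under N₂, redissolved in DMSO-d₆, DH5FU detected by ¹⁹F NMR vs authentic sample.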

HCT-116 [2] = experiment: Antiproliferative activity against human HCT-116 cells assessed as reduction in cell viability at 100 uM incubated for 5 days in presence of Pd-resins at 0.8 mg/ml by PrestoBlue dye based assay relative to control; assay type: functional; details: time 5 day
How it was run: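 HCT116 seeded at 750 cells/well and grown 48 h. Medium then replaced with fresh medium with or without Pd resins (20–160 μg per well; 0.2–1.4 mg/mL). Compound added as 5 μL of a 2 mM stock in 2% DMSO/medium, incubated 5 d. PrestoBlue fluorescence read; values normalised to untreated cells within each resin dilution.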

BXPC-3 = experiment: Antiproliferative activity against human BxPC-3 cells assessed as reduction in cell viability measured after 5 days by PrestoBlue reagent based assay; assay type: functional; details: BXPC-3, 120 h
How it was run: (§1)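 Cells in 10% FBS, 2 mM L-glutamine media at 37 °C, 5% CO₂ (HCT116 in McCoy's 5A, BxPC-3 in RPMI). Seeded at 3000 (HCT116) or 2500 (BxPC-3) cells/well and grown 48 h. Medium then replaced with drug-containing medium, 0.1% DMSO, for 5 d. PrestoBlue 10% v/v added for 1 h, fluorescence read ex 540/em 590 nm. Normalised to DMSO-only wells; sigmoidal variable-slope fit; n = 3.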

HCT-116 [3] = experiment: Antiproliferative activity against human HCT-116 cells assessed as reduction in cell viability measured after 5 days by PrestoBlue reagent based assay; assay type: functional; details: HCT-116, 120 h; how it was run: as §1

SMILES	Drug metabolism [1]	Activity (HCT-116 [2])	EC50 (BXPC-3)	EC50 (HCT-116 [3])
C#CCn1cc(F)c(=O)[nH]c1=O	Metabolite_Detected	14%		
O=c1[nH]cc(F)c(=O)[nH]1 [FLUOROURACIL]	Metabolite_Detected		140 nM	500 nM
